Calls of active or inactive are those of the source. The rule behind the calls is not given here.
Columns and labels:
[1] = test system: Venezuelan equine encephalitis virus; experiment: Antiviral activity against Venezuelan equine encephalitis virus TC83 infected in Vero 76 cells assessed as reduction in virus-induced cytopathic effect after 2 days by Celltiter-Glo reagent based assay; type: functional, organism-based; details: TC83, Vero 76, 48 h
[2] = Selectivity index, ratio of CC50 for african green monkey Vero 76 cells to EC50 for Venezuelan equine encephalitis virus TC83; type: toxicity, cell-based; details: read-out: Ratio CC50/EC50
[3] = Cytotoxicity against african green monkey Vero 76 cells after 3 days by Celltiter-Glo reagent based assay; type: cell-based; details: chlorocebus sabaeus, vero 76, 72 h
In short: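 Vero 76 cells were seeded overnight at 12 000/well and given an 8-point 2-fold compound series (20 mM DMSO stock) in EMEM/10% FBS with no virus. Viability was read by CellTiter-Glo after 3 days relative to untreated cells. Run in duplicate; CC50 from a four-parameter logistic or sigmoidal fit.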

[4] = test system: Venezuelan equine encephalitis virus; experiment: Antiviral activity against Venezuelan equine encephalitis virus TrD infected in Vero 76 cells assessed as reduction in virus-induced cytopathic effect after 2 days by Celltiter-Glo reagent based assay; type: functional, organism-based; details: Vero 76, 48 h
[5] = Aqueous solubility in PBS buffer; type: physicochemical
In short: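 Solubility measured in 1× PBS at pH 7.4.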

[6] = test system: Venezuelan equine encephalitis virus; experiment: Antiviral activity against Venezuelan equine encephalitis virus TC83 infected in Vero 76 cells assessed as reduction in viral titer at 1 uM by crystal violet staining based microplaque assay relative to untreated control; type: functional
[7] = test system: Venezuelan equine encephalitis virus; experiment: Antiviral activity against Venezuelan equine encephalitis virus V3526 infected in Vero 76 cells assessed as reduction in virus-induced cytopathic effect after 2 days by Celltiter-Glo reagent based assay; type: functional, organism-based; details: V3526, Vero 76, 48 h
[8] = test system: Venezuelan equine encephalitis virus; experiment: Antiviral activity against Venezuelan equine encephalitis virus TrD infected in Vero 76 cells assessed as reduction in viral titer at 5 uM by crystal violet staining based microplaque assay relative to untreated control; type: functional, organism-based

Row | SMILES | EC50 [1] | selectivity ratio [2] | CC50 [3] | also measured
1 | COc1cccc(NC(=O)c2cc([N+](=O)[O-])ccc2/N=C2\CN(C)CCN2C)c1 | 8.1 µM | > 6.2 | > 50 µM | –
2 | CC(C)NC(=O)c1cc([N+](=O)[O-])ccc1/N=C1\CN(C)CCN1C | > 25 µM | – | > 50 µM | –
3 | CCN1CCN(Cc2nc3ccc(S(=O)(=O)O)cc3c(=O)n2-c2ccccc2)CC1 | > 25 µM | – | > 50 µM | –
4 | O=c1c2cc([N+](=O)[O-])ccc2nc(CN2CCN(c3ccccc3)CC2)n1-c1ccccc1F | > 25 µM | – | > 50 µM | –
5 | CCN1CCN(Cc2nc3ccc(C(=O)O)cc3c(=O)n2-c2ccccc2)CC1 | > 25 µM | – | > 50 µM | –
6 | CN1CCN(C)/C(=N/c2ccc(C#N)cc2C(=O)Nc2cccc(F)c2)C1 | 0.8 µM | > 62.5 | > 50 µM | –
7 | CCN1CCN(Cc2nc3ccc([N+](=O)[O-])cc3c(=O)n2-c2ccc(F)cc2)CC1 | 0.8 µM | > 62.5 | > 50 µM | –
8 | CN1CCN(C)/C(=N/c2ccc(C(F)(F)F)cc2C(=O)Nc2ccccc2)C1 | 22.3 µM | > 2.2 | > 50 µM | –
9 | CCN1CCN(c2nc3ccc([N+](=O)[O-])cc3c(=O)n2-c2ccccc2)CC1 | > 25 µM | – | > 50 µM | –
10 | CN1CCN(C)/C(=N/c2ccc([N+](=O)[O-])cc2C(=O)Nc2cccc(F)c2)C1 | 0.1 µM | > 500 | > 50 µM | –
11 | CN1CCN(C)/C(=N/c2cc(F)ccc2C(=O)Nc2ccccc2)C1 | > 25 µM | – | > 50 µM | –
12 | CN1CCN(C)/C(=N/c2ccc([N+](=O)[O-])cc2C(=O)Nc2ccc(F)cc2)C1 | 0.09 µM | > 556 | > 50 µM | –
13 | CN1CCN(C)/C(=N/c2ccc([N+](=O)[O-])cc2C(=O)Nc2ccccc2F)C1 | 0.2 µM | > 250 | > 50 µM | –
14 | CCN1CCN(Cc2nc3ccc(C(F)(F)F)cc3c(=O)n2-c2ccccc2F)CC1 | > 25 µM | – | > 50 µM | –
15 | CNCCCN(C)Cc1nc2ccc([N+](=O)[O-])cc2c(=O)n1-c1ccccc1 | 0.6 µM | > 83.3 | > 50 µM | –
16 | CN1CCN(C)/C(=N/c2ccc([N+](=O)[O-])cc2C(=O)NCc2ccccc2)C1 | 3.7 µM | > 13.5 | > 50 µM | –
17 | O=c1c2cc([N+](=O)[O-])ccc2nc(CN2CCNCC2)n1-c1ccccc1 | 0.2 µM | > 250 | > 50 µM | –
18 | CCN1CCN(Cc2nc3ccc([N+](=O)[O-])cc3c(=O)n2C(C)C)CC1 | > 25 µM | – | > 50 µM | –
19 | O=c1c2cc([N+](=O)[O-])ccc2nc(CN2CCNCC2)n1-c1ccccc1F | 0.2 µM | > 250 | > 50 µM | –
20 | CN1CCN(C)/C(=N/c2cc(Cl)c(C#N)cc2C(=O)Nc2ccccc2)C1 | 0.1 µM | > 500 | > 50 µM | –

Row | SMILES | EC50 [1] | selectivity ratio [2] | CC50 [3] | also measured
21 | COC(=O)c1ccc(/N=C2\CN(C)CCN2C)c(C(=O)Nc2ccccc2)c1 | 2 µM | > 25 | > 50 µM | –
22 | CCN1CCN(Cc2nc3ccc([N+](=O)[O-])cc3c(=O)n2-c2cccc(F)c2)CC1 | 0.4 µM | > 125 | > 50 µM | –
23 | O=C1CN(Cc2nc3ccc([N+](=O)[O-])cc3c(=O)n2-c2ccccc2F)CCN1 | > 25 µM | – | > 50 µM | –
24 | CCN1CCN(Cc2nc3ccc(C#N)cc3c(=O)n2-c2ccccc2)CC1 | 1.1 µM | > 45.5 | > 50 µM | –
25 | CCN1CCN(Cc2nc3ccc([N+](=O)[O-])cc3c(=O)[nH]2)CC1 | > 25 µM | – | > 50 µM | –
26 | O=c1c2cc([N+](=O)[O-])ccc2nc(CN2CCOCC2)n1-c1ccccc1F | 8.7 µM | > 5.7 | > 50 µM | –
27 | CN1CCN(C)/C(=N/c2ccc([N+](=O)[O-])cc2C(=O)Nc2ccsc2)C1 | 0.5 µM | 100 | > 50 µM | –
28 | CCN1CCN(Cc2nc3ccc([N+](=O)[O-])cc3c(=O)n2Cc2ccccc2)CC1 | > 25 µM | – | > 50 µM | –
29 | CCN1CCN(Cc2nc3ccc([N+](=O)[O-])cc3c(=O)n2-c2ccccc2)CC1 | 0.3 µM | > 167 | > 50 µM | –
30 | CN(C)c1ccc(-n2c(CN3CCNCC3)nc3ccc([N+](=O)[O-])cc3c2=O)cc1 | > 25 µM | – | > 50 µM | –
31 | CC(C)N1CCN(Cc2nc3ccc([N+](=O)[O-])cc3c(=O)n2-c2ccccc2F)CC1 | 4.4 µM | > 11.4 | > 50 µM | –
32 | COc1cccc(-n2c(CN3CCNCC3)nc3ccc([N+](=O)[O-])cc3c2=O)c1 | 5.1 µM | > 9.8 | > 50 µM | –
33 | CN1CCN(C)/C(=N/c2ccc(C#N)cc2C(=O)Nc2ccccc2)C1 | 0.4 µM | > 125 | > 50 µM | –
34 | CN(C)c1cccc(-n2c(CN3CCNCC3)nc3ccc([N+](=O)[O-])cc3c2=O)c1 | > 25 µM | – | > 50 µM | –
35 | CN1CCN(C)/C(=N/c2cc(F)c(F)cc2C(=O)Nc2ccccc2)C1 | 4.4 µM | > 11.4 | > 50 µM | –
36 | CN1CCN(C)/C(=N/c2ccc(C#N)cc2C(=O)Nc2ccccc2F)C1 | 3.7 µM | > 13.5 | > 50 µM | –
37 | COc1ccc(-n2c(CN3CCNCC3)nc3ccc([N+](=O)[O-])cc3c2=O)cc1 | 0.2 µM | > 250 | > 50 µM | –
38 | O=c1c2cc([N+](=O)[O-])ccc2nc(CN2CCCCC2)n1-c1ccccc1F | 4.7 µM | > 10.6 | > 50 µM | –
39 | CCN1CCN(Cc2nc3ccc([N+](=O)[O-])cc3c(=O)n2-c2ccccc2F)CC1 | 0.8 µM | – | > 50 µM | EC50 [4]: 0.6 µM; solubility [5]: > 122 µg/mL; fold change (FC) [6]: 3; EC50 [7]: 0.3 µM; inhibition [8]: Active
40 | O=c1c2cc([N+](=O)[O-])ccc2nc(C2CCNCC2)n1-c1ccccc1 | 3.6 µM | > 13.9 | > 50 µM | –

Row | SMILES | EC50 [1] | selectivity ratio [2] | CC50 [3] | also measured
41 | COc1ccccc1-n1c(CN2CCNCC2)nc2ccc([N+](=O)[O-])cc2c1=O | > 25 µM | – | > 50 µM | –
42 | CCN1CCN(Cc2nc3ccc(-c4ccccn4)cc3c(=O)n2-c2ccccc2)CC1 | > 25 µM | – | > 50 µM | –
43 | CCN1CCN(C)C/C1=N\c1ccc([N+](=O)[O-])cc1C(=O)Nc1ccccc1 | 0.05 µM | > 1000 | > 50 µM | –
44 | CCN1CCN(Cc2nc3ccc(I)cc3c(=O)n2-c2ccccc2)CC1 | 17.1 µM | > 2.9 | > 50 µM | –
45 | CCN1CCN(Cc2nc3ccc(C(=O)N(C)C)cc3c(=O)n2-c2ccccc2)CC1 | > 25 µM | – | > 50 µM | –
46 | O=c1c2cc([N+](=O)[O-])ccc2nc(CN2CCNCC2)n1-c1ccsc1 | 1.4 µM | > 35.7 | > 50 µM | –
47 | COc1ccccc1NC(=O)c1cc([N+](=O)[O-])ccc1/N=C1\CN(C)CCN1C | 33.7 µM | > 1.5 | > 50 µM | –
48 | CN1CCN(Cc2nc3ccc([N+](=O)[O-])cc3c(=O)n2-c2ccccc2F)CC1 | 0.8 µM | > 62.5 | > 50 µM | –
49 | O=c1c2cc([N+](=O)[O-])ccc2nc(CN2CCCNCC2)n1-c1ccccc1 | 0.9 µM | > 55.6 | > 50 µM | –
50 | CN1CCN(C)/C(=N/c2cc([N+](=O)[O-])ccc2C(=O)Nc2ccccc2)C1 | 8.4 µM | > 6 | > 50 µM | –
51 | CN1CCN(C)/C(=N/c2ccc(F)cc2C(=O)Nc2ccccc2)C1 | 6.4 µM | > 7.8 | > 50 µM | –
52 | CCN1CCN(Cc2nc3ccc(-c4cccnc4)cc3c(=O)n2-c2ccccc2)CC1 | > 25 µM | – | > 50 µM | –
53 | CCN1CCN(Cc2nc3ccc(C(N)=O)cc3c(=O)n2-c2ccccc2)CC1 | > 25 µM | – | > 50 µM | –
54 | CCN1CCN(Cc2nc3ccccc3c(=O)n2-c2ccccc2F)CC1 | > 25 µM | – | > 50 µM | –
55 | CCN1CCN(Cc2nc3ccc(-c4nnn[nH]4)cc3c(=O)n2-c2ccccc2)CC1 | > 25 µM | – | > 50 µM | –
56 | CN1CCN(C)/C(=N/c2ccccc2C(=O)Nc2ccccc2)C1 | > 25 µM | – | > 50 µM | –
57 | CCN1CCN(Cc2nc3ccc([N+](=O)[O-])cc3c(=O)n2C)CC1 | > 25 µM | – | > 50 µM | –
58 | CN1CCN(C)/C(=N/c2cc(F)c(C#N)cc2C(=O)Nc2ccccc2)C1 | 0.4 µM | > 125 | > 50 µM | –
59 | O=c1c2cc([N+](=O)[O-])ccc2nc(CN2CCCNC2)n1-c1ccccc1 | 1.1 µM | > 45.5 | > 50 µM | –

From ChEMBL document CHEMBL3352189 (J Med Chem, 2014)
